According to ChEMBL document CHEMBL3621084, “Discovery of 2-Pyridinone Aminals: A Prodrug Strategy to Advance a Second Generation of HIV-1 Integrase Strand Transfer Inhibitors” (J Med Chem, 2015):
≈ marks a conversion by molar mass, not a printed value.

How the values were obtained:
[1] = tested on: Human immunodeficiency virus 1; test: Antiviral activity against HIV1 infected in human MT4 cells expressing GFP incubated for 48 to 72 hrs in absence of 50% normal human serum by multiple round viral replication kinetics assay; format: functional
[2] = Solubility in FaSSiF at pH 6.5 at room temperature incubated for 4 hrs; format: physicochemical
[3] = Stability in SGF at pH 1.8 at 37 °C incubated for 4 hrs
[4] = AUC (0 to infinity) in beagle dog at 2 mg/kg, po by LC-MS/MS method; format: ADME, organism-based, Canis lupus familiaris; set-up: dose 2 mg/kg, route oral, time infinity; conditions: beagle, in vivo
[5] = Stability in FaSSiF at pH 6.5 at 37 °C incubated for 4 hrs
[6] = Permeability in LLC-PK1 cells at 1 uM incubated for 3 hrs by LC-MS/MS method; format: ADME, cell-based, Sus scrofa; conditions: pig, read-out: permeability
[7] = AUC (0 to infinity) in jugular vein of portal vein-cannulated beagle dog at 10 mg/kg, po by LC-MS/MS method; format: ADME, organism-based, Canis lupus familiaris; set-up: dose 10 mg/kg, time infinity, route oral
Procedure, shortened: (§1)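 Portal vein-cannulated dogs received the prodrugs orally at doses normalized to 10 mg/kg of the parent molecule. Prodrug and parent concentrations were determined in plasma collected from the portal and jugular veins, and AUC was derived for each analyte at each site.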

[8] = (§2) AUC (0 to infinity) in portal vein of portal vein-cannulated beagle dog assessed as (1R,2R,5S)-8'-(3-chloro-4-fluorobenzyl)-6'-hydroxy-2'-((S)-2-hydroxypropyl)-9',10'-dihydro-1'H-spiro[bicyclo[3.1.0]hexane-2,3'-imidazo[5,1-a][2,6]naphthyridine]-1',5',7'(2'H,8'H)-trione level at 10 mg/kg, po by LC-MS/MS method; format: ADME, organism-based, Canis lupus familiaris; set-up: dose 10 mg/kg, route oral, time infinity; conditions: in vivo; procedure, shortened: as §1
[9] = AUC (0 to infinity) in portal vein of portal vein-cannulated beagle dog at 10 mg/kg, po by LC-MS/MS method; format: ADME, organism-based, Canis lupus familiaris; set-up: dose 10 mg/kg, time infinity, route oral; procedure, shortened: as §1
[10] = tested on: Canis familiaris; test: AUC (0 to infinity) in beagle dog assessed as (1R,2R,5S)-8'-(3-chloro-4-fluorobenzyl)-6'-hydroxy-2'-((S)-2-hydroxypropyl)-9',10'-dihydro-1'H-spiro[bicyclo[3.1.0]hexane-2,3'-imidazo[5,1-a][2,6]naphthyridine]-1',5',7'(2'H,8'H)-trione level at 10 mg/kg, po by LC-MS/MS method; format: ADME, organism-based, Canis lupus familiaris; set-up: dose 10 mg/kg, time infinity, route oral; conditions: in vivo
Procedure, shortened: (§3)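 Oral rising-dose studies were run in beagle dogs with prodrugs, at doses normalized to account for the promoiety so that they give the actual parent dose administered. The read-out was plasma exposure (AUC) of the parent compound.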

[11] = tested on: Canis familiaris; test: AUC (0 to infinity) in beagle dog assessed as (1R,2R,5S)-8'-(3-chloro-4-fluorobenzyl)-6'-hydroxy-2'-((S)-2-hydroxypropyl)-9',10'-dihydro-1'H-spiro[bicyclo[3.1.0]hexane-2,3'-imidazo[5,1-a][2,6]naphthyridine]-1',5',7'(2'H,8'H)-trione level at 2 mg/kg, po by LC-MS/MS method; format: ADME, organism-based, Canis lupus familiaris; set-up: dose 2 mg/kg, time infinity, route oral; conditions: in vivo; procedure, shortened: as §3
[12] = as §2, with “in jugular” for “in portal”; format: ADME, organism-based, Canis lupus familiaris; set-up: dose 10 mg/kg, route oral, time infinity; conditions: in vivo; procedure, shortened: as §1
[13] = Permeability in MDCK2 cells at 1 uM incubated for 3 hrs by LC-MS/MS method; format: ADME, cell-based, Canis lupus familiaris, MDCK-II; conditions: dog, MDCK; read-out: permeability
[14] = (§4) AUC (0 to infinity) in portal vein of portal vein-cannulated beagle dog assessed as (1R,2S,5R)-8'-(3-chloro-4-fluorobenzyl)-6'-hydroxy-1-(hydroxymethyl)-2'-methyl-9',10'-dihydro-1'H-spiro[bicyclo[3.1.0]hexane-2,3'-imidazo[5,1-a][2,6]naphthyridine]-1',5',7'(2'H,8'H)-trione level at 10 mg/kg, po by LC-MS/MS method; format: ADME, organism-based, Canis lupus familiaris; set-up: dose 10 mg/kg, route oral, time infinity; conditions: in vivo; procedure, shortened: as §1
[15] = tested on: Canis familiaris; test: AUC (0 to infinity) in beagle dog assessed as (1R,2S,5R)-8'-(3-chloro-4-fluorobenzyl)-6'-hydroxy-1-(hydroxymethyl)-2'-methyl-9',10'-dihydro-1'H-spiro[bicyclo[3.1.0]hexane-2,3'-imidazo[5,1-a][2,6]naphthyridine]-1',5',7'(2'H,8'H)-trione level at 30 mg/kg, po by LC-MS/MS method; format: ADME, organism-based, Canis lupus familiaris; set-up: dose 30 mg/kg, route oral, time infinity; conditions: in vivo; procedure, shortened: as §3
[16] = as §4, with “in jugular” for “in portal”; format: ADME, organism-based, Canis lupus familiaris; set-up: dose 10 mg/kg, time infinity, route oral; conditions: in vivo; procedure, shortened: as §1
[17] = tested on: Canis familiaris; test: AUC (0 to infinity) in beagle dog assessed as c(1R,2S,5R)-8'-(3-chloro-4-fluorobenzyl)-6'-hydroxy-1-(hydroxymethyl)-2'-methyl-9',10'-dihydro-1'H-spiro[bicyclo[3.1.0]hexane-2,3'-imidazo[5,1-a][2,6]naphthyridine]-1',5',7'(2'H,8'H)-trione evel at 2 mg/kg, po by LC-MS/MS method; format: ADME, organism-based, Canis lupus familiaris; set-up: dose 2 mg/kg, route oral, time infinity; conditions: in vivo; procedure, shortened: as §3
[18] = tested on: Canis familiaris; test: AUC (0 to infinity) in beagle dog assessed as (1R,2R,5S)-8'-(3-chloro-4-fluorobenzyl)-6'-hydroxy-2'-((S)-2-hydroxypropyl)-9',10'-dihydro-1'H-spiro[bicyclo[3.1.0]hexane-2,3'-imidazo[5,1-a][2,6]naphthyridine]-1',5',7'(2'H,8'H)-trione level at 100 mg/kg, po by LC-MS/MS method; format: ADME, organism-based, Canis lupus familiaris; set-up: dose 100 mg/kg, time infinity, route oral; conditions: in vivo; procedure, shortened: as §3

SMILES	IP [1]	solubility at 4 h [2]	remaining at 4 h [3]	AUC(0-inf) [4]	remaining at 4 h [5]	Papp at 3 h, 1 µM [6]	AUC(0-inf) [7]	AUC [8]	AUC(0-inf) [9]	AUC [10]	AUC [11]	AUC [12]	Papp at 3 h, 1 µM [13]	AUC [14]	AUC [15]	AUC [16]	AUC [17]	AUC [18]
C[C@@H](CN1C(=O)c2c3c(c(O)c(=O)n2[C@@]12CC[C@H]1C[C@H]12)C(=O)N(Cc1ccc(F)c(Cl)c1)CC3)OP(=O)(O)O	1580 nM	2300 µg/mL (≈ 3950 µM)	> 98%	6.8 µM·h	> 98%													
C[C@@H](CN1C(=O)c2c3c(c(O)c(=O)n2[C@@]12CC[C@H]1C[C@H]12)C(=O)N(Cc1ccc(F)c(Cl)c1)CC3)OC(=O)[C@@H](N)CCCCN	40 nM	> 2000 µg/mL	90%	6.8 µM·h	90%													
CC(C)OC(=O)OCOc1c2c(c3n(c1=O)[C@@]1(CC[C@H]4C[C@H]41)N(C[C@H](C)O)C3=O)CCN(Cc1ccc(F)c(Cl)c1)C2=O	178 nM	250 µg/mL (≈ 404 µM)	> 98%		> 98%	26.7 ×10⁻⁶ cm/s	0.034 µM·h	23.9 µM·h	1.12 µM·h	128 µM·h	23 µM·h	33.9 µM·h	23.5 ×10⁻⁶ cm/s					
CC(C)OC(=O)OCOc1c2c(c3n(c1=O)[C@]1(CC[C@@H]4C[C@@]41CO)N(C)C3=O)CCN(Cc1ccc(F)c(Cl)c1)C2=O	16 nM	500 µg/mL (≈ 828 µM)	> 98%		> 98%	26.5 ×10⁻⁶ cm/s	0.037 µM·h		2.55 µM·h				19.7 ×10⁻⁶ cm/s	27.3 µM·h	284 µM·h	30.4 µM·h	5 µM·h	
CC(C)OC(=O)OCOc1c2c(c3n(c1=O)[C@@]1(CC[C@H]4C[C@H]41)N(C[C@H](C)OP(=O)(O)O)C3=O)CCN(Cc1ccc(F)c(Cl)c1)C2=O	>4200 nM	> 2000 µg/mL	> 98%		> 98%													570 µM·h
